Experimental data reported in paper PMC10723041 (Science (New York, N.Y.), 2021).
Read-outs that look alike come from different tables or passages of the source.

What was measured:
[1] = target: S. aureus CSE (SaCSE) (Staphylococcus aureus, UniProt X5E0F1); experiment: H2S production enzymatic assay, SaCSE; assay type: biochemical; settings: for inhibition of bCSEs (SaCSE): at considerably higher concentrations than for hCSE
[2] = target: P. aeruginosa CSE (PaCSE) (Pseudomonas aeruginosa, UniProt Q9I6A0); experiment: H2S production enzymatic assay, PaCSE; assay type: biochemical; settings: for inhibition of bCSEs (PaCSE): at considerably higher concentrations than for hCSE
[3] = target: T1, SaCSE H339A mutant (Staphylococcus aureus, UniProt X5E0F1, H339A); experiment: H2S generating activity of SaCSE H339A mutant; assay type: biochemical, S. aureus; settings: for IC50: read-out: IC50 for SaCSE H339A mutant, mean ± SE, n=2
T1 sequence (X5E0F1 1-380 H339A): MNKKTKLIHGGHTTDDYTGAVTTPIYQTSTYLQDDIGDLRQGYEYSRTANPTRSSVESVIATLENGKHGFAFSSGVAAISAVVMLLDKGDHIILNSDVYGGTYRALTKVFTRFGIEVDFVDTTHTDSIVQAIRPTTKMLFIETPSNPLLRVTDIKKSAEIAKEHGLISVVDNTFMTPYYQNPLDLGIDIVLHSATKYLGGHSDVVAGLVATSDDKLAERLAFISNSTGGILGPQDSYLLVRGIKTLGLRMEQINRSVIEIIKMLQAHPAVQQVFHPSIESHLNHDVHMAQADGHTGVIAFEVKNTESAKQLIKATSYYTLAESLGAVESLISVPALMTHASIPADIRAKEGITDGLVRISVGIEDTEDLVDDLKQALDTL

[4] = test system: S. aureus Newman; experiment: S. aureus sepsis; assay type: in vivo, Swiss Webster mice; settings: NL1 or Gm alone
[5] = test system: P. aeruginosa PA14; experiment: P. aeruginosa intranasal lung infection model; assay type: in vivo, Swiss Webster mice; settings: for lung bacterial burden, single agent: NL1 or Gm administered separately, lungs collected 5h after infection
[6] = test system: S. aureus RN4220 (MSSA) and USA300 (MRSA); experiment: Antibiotic potentiation; assay type: cell-based
[7] = test system: P. aeruginosa PA14 and PAO1; experiment: Antibiotic potentiation; assay type: cell-based
[8] = target: SaCSE (Staphylococcus aureus, UniProt X5E0F1); experiment: Microscale Thermophoresis; assay type: binding
[9] = test system: persisters; experiment: Persister assay with H2S donor; assay type: cell-based
[10] = Aqueous solubility
[11] = test system: different types of human cells; experiment: Toxicity to human cells; assay type: cell-based; settings: various assays
[12] = Chronic exposure in animal model; assay type: in vivo; settings: stringent animal model
[13] = test system: S. aureus USA300; experiment: Persister viability under antibiotic challenge; assay type: cell-based; settings: wt cells, ciprofloxacin 10 µg/ml challenge
[14] = test system: P. aeruginosa PA14; experiment: Persister viability under antibiotic challenge; assay type: cell-based; settings: wt cells, ciprofloxacin 10 µg/ml challenge
Summary of the method: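 Exponentially growing P. aeruginosa PA14 cultures were challenged with ciprofloxacin at 10 µg/ml. The viable cell fraction was followed over time as a killing curve, and the curve tail was taken as the persister population. Data are mean ± SE, n=3.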

[15] = test system: P. aeruginosa PA14; experiment: Pyocyanin redox state in stationary phase culture; assay type: cell-based; settings: well-aerated PA14; NL1 180 µM for 18 h
Summary of the method: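 Stationary-phase P. aeruginosa PA14 cultures (OD600 ~1.5) were well aerated and treated with test compound at 180 µM for 18 h. Pyocyanin redox state was judged visually by culture colour: blue/green for oxidized, light yellow for reduced. Comparators were untreated wt and a cbs/cse(−) mutant.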

[16] = to approximately the same extent as genetic inactivation of bCSE

O=C(O)c1cc(Cn2ccc3ccc(-c4cc5cccc(Cl)c5s4)cc32)[nH]n1 [NL3]
IC50 ([1]; read-out: IC50 for SaCSE, L-cysteine at 100 μM): 700 nM
IC50 ([2]; read-out: IC50 for PaCSE, L-cysteine at 100 μM): 1200 nM
IC50 [3]: 1700 ± 100 nM

gentamycin [Gm, reference compound]
survival, single agent [4]: neither NL1 nor Gm alone increased survival
lung bacterial burden, single agent [5]: did not change significantly

[Na+].[SH-] [NaHS, reference compound]
effect of exogenous sulfide on Gm potentiation by NL1, S. aureus RN4220 [6]: largely suppressed Gm potentiation
effect of exogenous sulfide on Gm potentiation by NL1, P. aeruginosa PA14 [7]: largely suppressed Gm potentiation

O=C(O)CNC(=O)Cn1c(C(F)(F)F)cc2ccc(Br)cc21 [NL1F3]
IC50 [1]: > 200000 nM
apparent KD for SaCSE (MST) [8]: failed

NOCC(=O)O [AOAA, aminooxyacetic acid]
inhibition of bCSEs (SaCSE) [1]: capable of inhibiting bCSEs
inhibition of bCSEs (PaCSE) [2]: capable of inhibiting bCSEs

C=CCSSSCC=C [DATS, diallyl trisulfide]
effect of H2S donor on anti-persister effect of NL1 [9]: prevented the anti-persister effect of NL1

NO [HA, hydroxylamine]
inhibition of bCSEs (SaCSE) [1]: capable of inhibiting bCSEs
inhibition of bCSEs (PaCSE) [2]: capable of inhibiting bCSEs

Cc1oc(Cn2ccc3ccc(Br)cc32)cc1C(=O)O [NL2]
reduction of inhibition in H339A mutant versus wt SaCSE [3]: ~ 70 fold
IC50 [3]: 154000 ± 94800 nM
aqueous solubility relative to NL3 [10]: higher aqueous solubility than NL3

NCCO/C=C/[C@H](N)C(=O)O [AVG, L-aminoethoxyvinylglycine]
inhibition of bCSEs (SaCSE) [1]: capable of inhibiting bCSEs
inhibition of bCSEs (PaCSE) [2]: capable of inhibiting bCSEs

O=C(O)CNC(=O)Cn1ccc2ccc(Br)cc21 [NL1]
Kd [8]: ~400 nM
sensitization of bCSE-deficient S. aureus RN4220 to Gm ([6]; cse mutant): failed to sensitize
sensitization of wild type S. aureus RN4220 to Gm [6, 16]: enhanced the killing effect of Gm
sensitization of bCSE-deficient P. aeruginosa PA14 to Gm ([7]; cse mutant): failed to sensitize
sensitization of wild type P. aeruginosa PA14 to Gm [7, 16]: enhanced the killing effect of Gm
non-toxic concentration in human cells [11]: at least 25 × of its minimal potentiator concentration
adverse effects of chronic exposure [12]: No adverse effects
survival, single agent [4]: neither NL1 nor Gm alone increased survival
lung bacterial burden, combination with Gm ([5]; NL1 60 mg/kg together with Gm 2 mg/kg subcutaneous, 30 min after infection, lungs 5h after infection): markedly decreased
lung bacterial burden, single agent [5]: did not change significantly
effect on persisters, S. aureus USA300 [13]: eliminated approximately the same amount of persisters as did genetic inactivation of cse/cbs
effect on persisters, P. aeruginosa PA14 [14]: eliminated approximately the same amount of persisters as did genetic inactivation of cse/cbs
culture coloration (pyocyanin redox state) [15]: green-blue coloration characteristic of the oxidized pyocyanin
aqueous solubility relative to NL3 [10]: higher aqueous solubility than NL3
